Granule exo inh = blocks lytic granule exocytosis. inhibition, % at 10 µM. 360,000 compounds, 0.66% hits. TALL-104 LAMP-1 surface exposure, flow cytometry; cells stimulated with thapsigargin and PMA. AID 651702;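 active means inhibition above about 55%, limit read from the data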
iPSC survival up = enhancers of human iPSC single-cell survival; hiPSC single-cell survival, ATPlite luminescence; 100% = ROCK inhibitor wells, 0% = DMSO; survival enhancement, % at 20 µM; 360,000 compounds, 0.044% hits; in the data active means survival enhancement above about 18%;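 further: cells exposed to compounds for 16 hours before the ATP read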
MPTP block = blocks calcium-induced mitochondrial swelling | isolated mouse mitochondria, Ca2+ swelling absorbance, 30 min | inhibition, % at 10 µM | 360,000 compounds, 1.4% hits;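 active means inhibition of 50% or more, scaled per plate between neutral and stimulator controls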;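 further: 0% = DMSO wells given calcium and 100% = 1 mM EGTA wells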
UBC13 polyUb = inhibitors of human UBC13 polyubiquitin chain formation; TR-FRET; 330,000 compounds, 0.47% hits; P61088; inhibition, % at 20 µM; in the data active means inhibition above about 45%, passing the limit was not always enough
Apaf1 inhib = human Apaf-1 inhibition | O14727 | reconstituted apoptosome caspase-3 activity, DEVD-Rh110 fluorescence | inhibition, % at 20 µM | 330,000 compounds, 0.71% hits | AID 489030; active means inhibition of at least 40% at 20 µM;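 further: plate controls were DMSO wells for no effect and DEVD-CHO caspase inhibitor wells for full effect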
Target sequence (O14727 whole entry, looked up): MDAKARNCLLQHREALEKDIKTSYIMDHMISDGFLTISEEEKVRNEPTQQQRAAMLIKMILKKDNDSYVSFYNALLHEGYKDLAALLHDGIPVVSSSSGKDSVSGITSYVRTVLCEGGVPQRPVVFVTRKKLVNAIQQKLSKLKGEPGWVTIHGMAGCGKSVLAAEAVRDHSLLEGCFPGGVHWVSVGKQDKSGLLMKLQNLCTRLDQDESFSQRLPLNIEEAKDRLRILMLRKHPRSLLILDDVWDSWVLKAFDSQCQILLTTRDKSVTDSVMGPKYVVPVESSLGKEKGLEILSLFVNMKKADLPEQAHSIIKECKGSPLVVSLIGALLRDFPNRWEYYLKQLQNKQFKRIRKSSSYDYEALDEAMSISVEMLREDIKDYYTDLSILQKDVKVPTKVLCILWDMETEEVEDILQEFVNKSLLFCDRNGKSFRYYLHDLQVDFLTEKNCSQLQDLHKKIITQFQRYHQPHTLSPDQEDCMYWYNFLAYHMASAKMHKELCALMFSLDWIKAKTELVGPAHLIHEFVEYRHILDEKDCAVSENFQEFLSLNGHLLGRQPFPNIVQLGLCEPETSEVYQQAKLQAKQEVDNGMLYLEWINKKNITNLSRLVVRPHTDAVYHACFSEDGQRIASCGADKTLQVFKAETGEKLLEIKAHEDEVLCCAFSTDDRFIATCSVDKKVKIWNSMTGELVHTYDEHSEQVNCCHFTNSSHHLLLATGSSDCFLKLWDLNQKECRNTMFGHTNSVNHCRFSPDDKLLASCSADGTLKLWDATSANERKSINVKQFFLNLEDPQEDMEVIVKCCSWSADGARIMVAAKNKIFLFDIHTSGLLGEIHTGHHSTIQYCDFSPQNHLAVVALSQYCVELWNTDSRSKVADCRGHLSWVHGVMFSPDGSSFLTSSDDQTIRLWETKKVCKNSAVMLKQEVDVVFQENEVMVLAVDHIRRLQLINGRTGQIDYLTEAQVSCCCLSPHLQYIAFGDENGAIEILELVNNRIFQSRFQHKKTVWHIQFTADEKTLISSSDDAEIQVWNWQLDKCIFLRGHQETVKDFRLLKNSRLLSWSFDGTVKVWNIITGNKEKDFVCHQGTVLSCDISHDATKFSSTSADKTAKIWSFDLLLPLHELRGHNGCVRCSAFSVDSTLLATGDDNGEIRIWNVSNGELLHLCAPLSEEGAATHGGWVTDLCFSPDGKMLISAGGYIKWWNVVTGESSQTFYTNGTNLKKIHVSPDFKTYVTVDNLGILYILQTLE
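Material: reconstituted apoptosome with Apaf-1, cytochrome c, caspase-9, procaspase-3, dATP; medium: pH 7.5 Hepes buffer with CHAPS, BSA, DTT; also added: cytochrome c and DEVD-Rh110 substrate; timing: 30 min plus 50 min, RT; signal: Rh110 fluorescence intensity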
beta cell repl = induces beta-cell replication in MIN6 cells | proliferation, % at 10 µM | 330,000 compounds, 0.29% hits | MIN6 cells proliferation, ATPlite luminescence, 48 h; cells starved in 0.2% serum; 100% = growth in 10% serum | AID 2380;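 active means compounds whose signal lies at least 3.5 SD above the mean of all wells on their plate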;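 further: 0% = DMSO-treated cells in low-serum medium and 100% = 10% serum control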
Rh123 counter = mitochondrial membrane potential, counter-screen; inhibition, % at 10 µM; AID 624504; shares compounds with MPTP block; isolated mitochondria, Rhodamine 123 fluorescence; 5,000 compounds, 78% hits; in the data active means inhibition above about 22%;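 further: 0% = DMSO vehicle and 100% = positive control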
MPTP abs DR = dose response confirmation of mitochondrial permeability transition pore inhibitors; 780 compounds, 58% hits; AID 651561; isolated mitochondria swelling, absorbance; IC50, µM; shares compounds with MPTP block; in the data active means IC50 below about 20 µM
MPTP counter DR = active in counter-screen for permeability transition pore inhibitors; shares compounds with MPTP block; isolated mitochondria counterscreen, fluorescence read-out; IC50, µM; 780 compounds, 49% hits; in the data active means IC50 below about 80 µM
Numbers without * were called inactive; i = inactive; x = no result given. A selection: hits, their analogues and other compounds. The true share with any hit is near 3%.

SMILES	Granule exo inh	iPSC survival up	MPTP block	UBC13 polyUb	Apaf1 inhib	beta cell repl	Rh123 counter	others
Cc1cccc(C(=O)NC(=S)NNC(=O)c2cccs2)c1	2	-2	54*	-16	5	0	-12
Cc1ccc(NC(=O)C2CCN(S(=O)(=O)c3ccc4c(c3)NC(=O)C(C)S4)CC2)cc1C (stereo not drawn)	5	-1	98*	3	17	-7	89*
O=C(NCCN1CCOCC1)c1ccccc1OCc1ccccc1	-3	1	-1	3	-2	1	x
O=[N+]([O-])c1ccc(O)c(/C=N/n2cnc3ccccc32)c1	6	-2	69*	-12	-7	0	79*
COc1ccccc1NC(=O)c1c(Nc2ccccc2C)sc(C(=O)Nc2cccc(Cl)c2)c1N	27	-1	87*	-29	25	-6	51*
O=[N+]([O-])c1ccc(NN=Cc2cc(Br)ccc2O)nc1	-8	-2	75*	x	x	x	59*
COc1ccc(N2CCN(c3ncnc4c3[nH]c3ccccc34)CC2)cc1	2	-1	79*	-7	23	-7	107*
COc1ccc(-c2ccc(C(=O)NCc3ccc(F)c(F)c3)c3occc23)c(C)c1	47	-1	1	x	x	x	x
O=C(Nc1ccc(Br)c(C(F)(F)F)c1)c1ccc(C(F)(F)F)cc1	52	-1	83*	-1	-5	-3	87*
COCC1CCCC1OS(N)(=O)=O (stereo not drawn)	-2	-1	-2	-1	7	-8	x
CCOC1=C2[C@@H](CN(S(=O)(=O)c3ccc(C)cc3)[C@H]2c2ccccc2Cl)[C@H]2C(=O)N(Cc3ccccc3)C(=O)[C@H]2C1	-2	1	1	x	x	x	x
O=C(Nc1ccccc1)c1cc2c(=O)c3ccccc3oc2nc1C(F)(F)F	-1	-2	4	-3	1	0	x
CC(=O)N1CCN(c2ccc(Oc3ccc([N+](=O)[O-])c(C(F)(F)F)c3)cc2)CC1	50	0	80*	4	22	-4	76*
CSc1ccc(S(=O)(=O)Nc2ccc3c4c(cccc24)CC3)cc1	54	0	61*	7	6	-6	73*
O=C(Cc1ccc(Br)cc1)NCCc1ccc(Cl)cc1Cl	3	-1	50*	4	10	-4	68*
O=C(NC1CCC(O)CC1)C1CCN(S(=O)(=O)c2c(Cl)cccc2Cl)CC1 (stereo not drawn)	2	-1	-2	5	-3	-4	x
O=C(NNC(=S)NC(=O)c1sc2ccccc2c1Cl)c1ccc(Cl)cc1	4	-2	108*	-18	-5	0	20
Cc1ccc(S(=O)(=O)CC(=O)N(CCCN(C)C)c2nc3ccc(C)cc3s2)cc1	1	0	90*	7	21	-6	-12	MPTP abs DR=4.5*;MPTP counter DR=75*
COC(=O)c1cc(C)c(C)cc1NC1OC(CO)C(O)C1O (stereo not drawn)	-3	7	1	x	x	x	x
Cc1ccc(S(=O)(=O)CCC(=O)OCC(=O)NCC(=O)Nc2c(C)cc(C)cc2C)cc1	1	0	0	1	2	3	x
Clc1nc(CN2CCOCC2)nc2sc3c(c12)CCC3	-1	0	1	-9	7	0	x
CN1CCN(c2ccc(Cl)cc2NC(=O)/C=C/c2cccc(F)c2)CC1	10	-4	74*	-4	5	-6	-23	MPTP abs DR=6.8*;MPTP counter DR=>80
COc1ccc(CCC(=O)Nc2ccc(C)c(S(=O)(=O)N(C)C)c2)cc1OC	6	1	23	-2	-2	0	x
CS(=O)(=O)Oc1ccc(Br)c2cccnc12	5	-1	-1	-8	3	2	x
CN(Cc1cc(Cl)cc(Cl)c1O)Cc1c(O)ccc2ccccc12	0	-3	89*	x	x	x	85*
SMILES	Granule exo inh	iPSC survival up	MPTP block	UBC13 polyUb	Apaf1 inhib	beta cell repl	Rh123 counter	others
COCCN(C(=O)CSc1nc2ccc(C)cc2[nH]1)c1c(N)n(Cc2ccccc2)c(=O)[nH]c1=O	-5	3	0	1	0	1	x
CCc1nccn1S(=O)(=O)c1cc(OC)ccc1OC	-3	0	-1	-10	4	-1	x
COc1ccc(C(=O)NCCCC2CCCC2)cc1OC1CCN(C(C)C)CC1	14	-1	1	x	x	x	x
CCc1c(C)nc(N)c(C#N)c1-c1ccccc1	3	1	-1	7	2	0	x
O=c1c(OC2OC(CO)C(O)C(O)C2OC2OC(CO)C(O)C(O)C2O)c(-c2ccc(O)cc2)oc2cc(O)cc(O)c12 (stereo not drawn)	4	2	1	-8	-29	-1	x
O=C(Nc1ccc(C(=O)O)cc1)Nc1ccc([N+](=O)[O-])cc1	-2	-1	14	-8	-14	-4	x
CCOC(=O)c1sc(NC(=O)CSc2nc3cccnc3n2C)nc1C	9	0	6	3	-2	3	x
Cc1cccc(C)c1NC(=O)C1(C)CCC(=O)N1CCc1c[nH]c2ccccc12 (stereo not drawn)	-2	2	-1	x	x	x	x
CC(=O)c1cccc(S(=O)(=O)NC2CCSc3ccccc32)c1 (stereo not drawn)	21	2	1	3	19	-1	x
COc1ccc(OCCCCc2c(C)n[nH]c2C)cc1	0	0	51*	11	-3	-3	36*
CCOc1ccc(CN(C)Cc2cc(=O)oc3c(C)c(C)ccc23)cc1OC	4	1	52*	x	x	x	85*
CCCCCCCCCCCCCCCC[n+]1cccc2ccccc21	40	-3	76*	102*	91*	-3	102*
COc1ccccc1OCC(=O)NNC(=O)C1CCN(c2ncnc3sc(C)c(C)c23)CC1	4	0	-1	7	2	0	x
COc1cc(OC)cc(C(=O)NNC(=O)c2nn(C)c(=O)c3ccccc23)c1	-4	5	0	-13	11	0	x
COc1ccc([C@H]2C(C(=O)O)=C[C@@H](CC3CCCC3)N2S(=O)(=O)c2ccc(C)cc2)cc1OC	-6	1	0	-22	7	-3	x
Cc1cccc(Nc2nc(N3CCN(C)CC3)nc(N)c2[N+](=O)[O-])c1	-2	0	69*	-5	16	-2	-15	MPTP abs DR=i;MPTP counter DR=>80
O=C(Nc1ccccc1)Nc1cccc(Cl)c1	0	-2	96*	2	4	-3	87*
FC(F)(F)c1nnc(-c2ccccc2)nc1Oc1ccc(Cl)cc1Cl	-2	-2	71*	-10	6	-4	1	MPTP abs DR=14*;MPTP counter DR=>80
NS(=O)(=O)c1ccc(NC(=S)Nc2ccc(F)c(F)c2)cc1	4	2	67*	3	-1	0	68*
